{"source": "ChEMBL document CHEMBL1126785", "about": "“Peptidomimetic HIV protease inhibitors: phosphate prodrugs with improved biological activities” (J Med Chem, 1993)", "key": {"[1]": {"target": "Human immunodeficiency virus type 1 protease (Human immunodeficiency virus 1, UniProt Q72874)", "test": "Tested for inhibitory activity against HIV-1 protease", "how_it_was_run": "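Recombinant HIV-1 protease hydrolysing 2.5 mM synthetic octapeptide substrate H-Val-Ser-Gln-Asn-Tyr-Pro-Ile-Val-OH, with or without inhibitor. Run at 30 °C in 100 mM sodium acetate pH 5.5 with 10% glycerol, 5% ethylene glycol and 0.1% Nonidet P-40. Stopped after 30 min with 1% trifluoroacetic acid; hydrolysis quantified by HPLC.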"}, "[2]": {"tested_on": "Human immunodeficiency virus 1", "test": "(§1) Tested for the inhibition of p24 production in HIV-1 IIIB infected human peripheral blood mononuclear cells (PBMC)", "assay_type": "functional", "how_it_was_run": "(§2)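 Human PBMC (5×10^4 cells) were infected with HIV-1 IIIB at MOI 0.003 for 90 min. They were then kept in triplicate wells with continuous compound present for 7 days; compounds came from 10 mM DMSO stocks. Supernatant p24 was measured by ELISA. IC50 and IC90 were taken from linear regression on the linear part of the dose-response curve.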"}, "[3]": {"tested_on": "Human immunodeficiency virus 1", "test": "as §1", "assay_type": "functional, organism-based", "how_it_was_run": "as §2"}}}
{"smiles": "CC[C@H](C)[C@H](NC(=O)[C@H](C(C)C)[C@@H](O)[C@H](O)[C@H](CC1CCCCC1)NC(=O)[C@H](Cc1c[nH]cn1)NC(=O)COc1cccc2ccccc12)C(=O)NCc1ccccn1", "values": [{"measurement": "Ki", "setting": "[1]", "value": "< 1", "unit": "nM"}, {"measurement": "IC90", "setting": "[2]", "value": 223, "unit": "nM"}, {"measurement": "IC50", "setting": "[3]", "value": 50.2, "unit": "nM"}]}
